Active and inactive are the calls of the source.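 The calls were made as follows, unless noted: active = viability at or under a set limit in both replicates, limit being median viability minus 3 SD (cut at about 48% in these data, passing the limit was not always enough); inconclusive = at or under the limit in just one replicate; inactive = at or above the limit in both replicates.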
Columns and labels:
[1] = Her2 expression decrease, cell viability multiplex – SKBR3 breast tumor cells, AlphaScreen, ATP viability, primary screen (AID 461;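 active = Her2 level under about 52% in both replicate screens, with viability over 70% of control, limit read from the data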;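 as to Her2 level: lower value means less Her2 protein in the cells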;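 as to viability: percent of carrier control wells set as 100% viability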); conditions: SKBR3 Her2 protein level, 18-24 h, measured here: SKBR3 viability, ATP luminescence, at 10 µM
[2] = biological target: Receptor tyrosine-protein kinase erbB-2 (Homo sapiens) (UniProt P04626); assay: as above; conditions: 18-24 h, at 10 µM, stronger effect = lower value
[3] = reduced viability of SK-BR-3 breast cancer cells – cell-based, 24 h, human, pilot screen (AID 572;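 active = viability at or below 10% of carrier control in both of two separate runs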;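 also: compound exposure lasted between 18 and 24 h rather than exactly 24 h; 100% = carrier-treated control wells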); conditions: SK-BR-3 viability, CellTiter-Glo luminescence, at 10 µM, stronger effect = lower value
[4] = HUVEC growth inhibition – cell-based, human, primary screen (AID 575;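 active = viability at or below 30% in both replicate assays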;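 also: 100% = median of untreated cell wells with 0.1% DMSO on each plate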); conditions: HUVEC proliferation, CellTiter-Glo luminescence, 72 h; at 10 µM; stronger effect = lower value
In short: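 Timing: 72 h treatment at 37 °C; material: HUVEC primary cells; technique: CellTiter-Glo luminescence measuring cellular ATP; controls: vehicle and MePR control wells; measure: percent of median DMSO-control luminescence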

[5] = H69AR cell proliferation blockers – human, duplicate replicates, primary screen (AID 580); conditions: H69AR lung tumor cells viability, ATP luminescence, 72 h; at 10 µM; stronger effect = lower value;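 also: 100% = mean luminescence of untreated wells and 0% = no signal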
[6] = MRP1 drug-resistance reversers in H69AR cells – cell-based, doxorubicin co-treatment, pilot screen (AID 601;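 active = viability loss from added drug above about 55%, and viability with drug at most 40%, in both replicates, limit read from the data, passing the limit was not always enough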); conditions: CellTiter-Glo, 72 h, at 10 µM; for differential viability (reversal): stronger effect = higher value
[7] = yeast transport mutant growth inhibition pilot in 384-well plates, post-Golgi transport modulator project (AID 636; in the data active = inhibition above about 31%); conditions: absorbance 615 nm, about 18 h, stronger effect = higher value
[8] = growth suppression of yeast trafficking mutant, preliminary HTS, modulators of trafficking downstream of Golgi apparatus project, 1536-format plate, OD 615 nm (AID 637; in the data active = inhibition above about 30%); conditions: yeast transport mutant growth, absorbance 615 nm, 18 h; stronger effect = higher value
[9] = H69AR cells + 2 uM doxorubicin, measured here: viability with 2 uM doxorubicin, stronger effect = lower value
[10] = H69AR cells, compound alone cytotoxicity

Sequence of Receptor tyrosine-protein kinase erbB-2 (Homo sapiens) (P04626 whole entry, looked up): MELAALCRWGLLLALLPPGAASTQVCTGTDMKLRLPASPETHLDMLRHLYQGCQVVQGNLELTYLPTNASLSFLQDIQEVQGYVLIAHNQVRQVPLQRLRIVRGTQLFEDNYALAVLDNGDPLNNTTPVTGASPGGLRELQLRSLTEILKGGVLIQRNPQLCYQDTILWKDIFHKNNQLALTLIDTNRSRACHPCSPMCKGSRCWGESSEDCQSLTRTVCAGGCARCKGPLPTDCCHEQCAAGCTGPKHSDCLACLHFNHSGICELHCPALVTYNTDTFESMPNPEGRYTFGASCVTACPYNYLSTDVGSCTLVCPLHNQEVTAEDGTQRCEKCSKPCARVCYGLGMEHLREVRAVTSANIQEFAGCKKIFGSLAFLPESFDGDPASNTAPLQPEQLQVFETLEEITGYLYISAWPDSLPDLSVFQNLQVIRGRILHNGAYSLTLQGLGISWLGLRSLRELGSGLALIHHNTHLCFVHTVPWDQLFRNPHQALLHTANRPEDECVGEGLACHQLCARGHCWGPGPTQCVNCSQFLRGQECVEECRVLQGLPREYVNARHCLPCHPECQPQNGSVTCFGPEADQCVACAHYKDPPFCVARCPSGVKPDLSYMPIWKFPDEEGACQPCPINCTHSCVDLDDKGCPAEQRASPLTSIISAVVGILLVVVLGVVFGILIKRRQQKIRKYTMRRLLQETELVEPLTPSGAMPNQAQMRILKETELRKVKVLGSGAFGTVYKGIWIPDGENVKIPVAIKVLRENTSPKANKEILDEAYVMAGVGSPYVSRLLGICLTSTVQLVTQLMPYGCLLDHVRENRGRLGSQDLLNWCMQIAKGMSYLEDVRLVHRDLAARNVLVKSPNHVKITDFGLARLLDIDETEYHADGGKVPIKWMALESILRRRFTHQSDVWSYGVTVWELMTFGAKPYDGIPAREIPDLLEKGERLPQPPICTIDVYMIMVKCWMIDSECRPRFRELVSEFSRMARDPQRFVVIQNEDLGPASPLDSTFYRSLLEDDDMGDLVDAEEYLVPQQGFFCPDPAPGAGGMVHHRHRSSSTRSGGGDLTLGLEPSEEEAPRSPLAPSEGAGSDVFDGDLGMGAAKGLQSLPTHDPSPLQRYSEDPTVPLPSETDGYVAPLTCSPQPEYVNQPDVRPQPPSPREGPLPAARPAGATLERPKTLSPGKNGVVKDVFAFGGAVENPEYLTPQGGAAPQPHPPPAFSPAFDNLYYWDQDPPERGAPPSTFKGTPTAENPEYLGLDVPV

| Compound | viability [1] [%] | Her2 level [2] | viability [3] | viability [4] | viability [5] | differential viability (reversal) ([6]; H69AR cells + 2 uM doxorubicin) | viability [6, 9] [%] | viability [6, 10] [%] | inhibition [7] | inhibition [8] |
| --- | --- | --- | --- | --- | --- | --- | --- | --- | --- | --- |
| CC(C)CC(=O)N1CCN(S(=O)(=O)c2ccc(F)cc2)CC1 | 86.5 | 102% (inactive) | 86.5% (inactive) | 86.5% (inactive) | 94.9% (inactive) | 9.04% (inactive) | 85.8 | 94.9 | 2.56% (inactive) | 27% (inactive) |
| O=S(=O)(Cc1ccccc1)N1CCN(Cc2ccccc2)CC1 | 84.5 | 109% (inactive) | 84.5% (inactive) | 87.3% (inactive) | 95.5% (inactive) | 15.5% (inactive) | 79.9 | 95.5 | -0.13% (inactive) | 0.95% (inactive) |
| Cc1occc1C(=O)Nc1cccc2ccccc12 | 86 | 75.5% (inactive) | 86% (inactive) | 62.9% (inactive) | 73.2% (inactive) | -12.8% (inactive) | 86.1 | 73.2 | -1.84% (inactive) | 1.77% (inactive) |
| CCn1c(CSc2nnc(-c3cccnc3)n2-c2ccccc2C)nc2cc(C(=O)O)ccc21 | 95.5 | 109% (inactive) | 95.5% (inactive) | 94% (inactive) | 99.1% (inactive) | 11.4% (inactive) | 87.8 | 99.1 | -3.56% (inactive) | -7.3% (inactive) |
| CCOc1ccc(N(CC(=O)NCC2CCCO2)S(=O)(=O)c2ccc(OC)c(OC)c2)cc1 (stereo not given) | 105 | 98.5% (inactive) | 105% (inactive) | 118% (inactive) | 116% (inactive) | 19.2% (inactive) | 96.3 | 116 | -4% (inactive) | -5.97% (inactive) |
| CCCn1c(SCC(=O)NC(C)(C)C)nnc1C(C)C | 110 | 79.5% (inactive) | 110% (inactive) | 95.9% (inactive) | 93% (inactive) | 3.9% (inactive) | 89.1 | 93 | -4.32% (inactive) | 17.6% (inactive) |
| CCCCN(CC)S(=O)(=O)N1CCC(C(=O)NCc2ccc(F)cc2)CC1 | 97 | 113% (inactive) | 97% (inactive) | 109% (inactive) | 101% (inactive) | 0.67% (inactive) | 101 | 101 | -4.34% (inactive) | 2.62% (inactive) |
| CCc1nc(N[C@@H](Cc2c[nH]c3ccccc23)C(=O)O)c2oc3ccccc3c2n1 | 100 | 81% (inactive) | 100% (inactive) | 71.7% (inactive) | 82.1% (inactive) | -14.6% (inactive) | 96.7 | 82.1 | -5.07% (inactive) | -3.44% (inactive) |
| Cc1cccc(NC(=O)CC2NC3CCCCC3NC2=O)c1 (stereo not given) | 99.5 | 102% (inactive) | 99.5% (inactive) | 96.7% (inactive) | 93.6% (inactive) | 2.89% (inactive) | 90.7 | 93.6 | -3.42% (inactive) | -1.17% (inactive) |
| COc1cc(N=c2ssnc2Cl)cc(OC)c1 | 84.5 | 111% (inactive) | 84.5% (inactive) | 78% (inactive) | 3.23% (active) | -1.38% (inactive) | 4.61 | 3.23 | -5% (inactive) | 0.48% (inactive) |
| S=C(NCC1CCCO1)n1nnc2ccccc21 (stereo not given) | 121 | 49% (active) | 121% (inactive) | 66.2% (inactive) | 74.8% (inactive) | 0.715% (inactive) | 74.1 | 74.8 | -1.07% (inactive) | -0.95% (inactive) |
| Clc1cccc(-c2nn3c(Cn4cnc5ccccc54)nnc3s2)c1 | 94.5 | 82.5% (inactive) | 94.5% (inactive) | 76.9% (inactive) | 94.9% (inactive) | -1.69% (inactive) | 96.6 | 94.9 | 0.92% (inactive) | 5.9% (inactive) |
| Cc1ccccc1NC(=O)CSc1nnc(Cc2cccn2C)n1-c1ccc(F)cc1 | 88.5 | 112% (inactive) | 88.5% (inactive) | 78.6% (inactive) | 100% (inactive) | -1.44% (inactive) | 102 | 100 | -0.9% (inactive) | -3.5% (inactive) |
| CC1CCN(C(=S)c2ccccc2O)CC1 | 116 | 105% (inactive) | 116% (inactive) | 92.8% (inactive) | 89% (inactive) | -0.9% (inactive) | 89.9 | 89 | -5.2% (inactive) | -6.29% (inactive) |
| Cc1c(C)c2cc(Cl)c(O)c(CN3CCCCC3)c2oc1=O | 97.5 | 112% (inactive) | 97.5% (inactive) | 102% (inactive) | 99% (inactive) | 3.51% (inactive) | 95.5 | 99 | 1.18% (inactive) | 5.57% (inactive) |
| CCOC(=O)C1(C(=O)OCC)C(c2ccccc2)CC(O)N1C(C)=O (stereo not given) | 116 | 95% (inactive) | 116% (inactive) | 89.1% (inactive) | 86.2% (inactive) | 6.16% (inactive) | 80 | 86.2 | -6.18% (inactive) | 2.54% (inactive) |

| Compound | viability [1] [%] | Her2 level [2] | viability [3] | viability [4] | viability [5] | differential viability (reversal) ([6]; H69AR cells + 2 uM doxorubicin) | viability [6, 9] [%] | viability [6, 10] [%] | inhibition [7] | inhibition [8] |
| --- | --- | --- | --- | --- | --- | --- | --- | --- | --- | --- |
| CCOC(=O)COc1ccc(S(=O)(=O)N2CCc3ccccc3C2)cc1 | 111 | 102% (inactive) | 111% (inactive) | 9.96% (active) | 96.7% (inactive) | 13.7% (inactive) | 83 | 96.7 | -1.97% (inactive) | 0.65% (inactive) |
| O=S(=O)(Nc1cccnc1)c1ccc2c(c1)OCCO2 | 91.5 | 92% (inactive) | 91.5% (inactive) | 99.7% (inactive) | 104% (inactive) | 12.1% (inactive) | 91.9 | 104 | -6.97% (inactive) | 3.17% (inactive) |
| Cc1c(C#N)c(N)c(C(=O)c2ccccc2)n1Cc1ccccc1 | 83.5 | 122% (inactive) | 83.5% (inactive) | 97.3% (inactive) | 87.4% (inactive) | 0.08% (inactive) | 87.3 | 87.4 | -7.57% (inactive) | -16.4% (inactive) |
| CCCc1cc(Nc2cccc(OC)c2)n2ncnc2n1 | 83 | 129% (inactive) | 83% (inactive) | 94.6% (inactive) | 81.2% (inactive) | -0.635% (inactive) | 81.8 | 81.2 | -4.1% (inactive) | -5% (inactive) |
| CCN(CC)C(=O)C1CCC(CNS(=O)(=O)c2cccc3cccnc23)CC1 (stereo not given) | 92 | 97% (inactive) | 92% (inactive) | 89.9% (inactive) | 99.2% (inactive) | 2.08% (inactive) | 97.1 | 99.2 | -1.87% (inactive) | -2.3% (inactive) |
| Cc1cccc(N(C)C(=O)c2coc(=O)c3ccccc23)c1 | 85 | 81% (inactive) | 85% (inactive) | 82.9% (inactive) | 85.8% (inactive) | -2.86% (inactive) | 88.7 | 85.8 | -3.16% (inactive) | -1.64% (inactive) |
| CCCCN(CCCNC(=O)C1CCN(S(=O)(=O)CC)CC1)c1ccccc1 | 87 | 89.5% (inactive) | 87% (inactive) | 97.3% (inactive) | 96.6% (inactive) | -1.6% (inactive) | 98.2 | 96.6 | -2.89% (inactive) | -6.83% (inactive) |
| Cc1c(/C(O)=C2/C(=O)C(=O)N(CCN3CCOCC3)C2c2cccs2)cnn1-c1ccccc1 (stereo not given) | 88 | 114% (inactive) | 88% (inactive) | 116% (inactive) | 96.2% (inactive) | 1.22% (inactive) | 95 | 96.2 | -0.79% (inactive) | 0.16% (inactive) |
| CCOP(=O)(c1ccc(N(C)C)cc1)C(O)c1c(Cl)cccc1Cl (stereo not given) | 83 | 87.5% (inactive) | 83% (inactive) | 97.4% (inactive) | 90.1% (inactive) | 0.49% (inactive) | 89.6 | 90.1 | -1.6% (inactive) | -2.58% (inactive) |
| Cc1ccc2c(c1)c1c3n2CC(=C2C(=O)OC(C)(C)OC2=O)NC3CCC1 (stereo not given) | 103 | 73% (inactive) | 103% (inactive) | 73.1% (inactive) | 94.6% (inactive) | 9.35% (inactive) | 85.3 | 94.6 | -4.67% (inactive) | -4.59% (inactive) |
| CC1CCN(c2oc(-c3cccc4ccccc34)nc2C#N)CC1 | 104 | 72.5% (inactive) | 104% (inactive) | 81.7% (inactive) | 91.7% (inactive) | 9.42% (inactive) | 82.3 | 91.7 | -5.53% (inactive) | -7.33% (inactive) |
| COc1ccc(-n2nc(C(=O)NCC(=O)NCC3CCCO3)c3ccccc3c2=O)cc1 (stereo not given) | 120 | 86.5% (inactive) | 120% (inactive) | 103% (inactive) | 85.5% (inactive) | -6.73% (inactive) | 92.2 | 85.5 | -0.78% (inactive) | 1.15% (inactive) |
| Clc1ccccc1OCCCCn1ccnc1 | 95 | 114% (inactive) | 95% (inactive) | 95.9% (inactive) | 83.7% (inactive) | 11.4% (inactive) | 72.3 | 83.7 | 2.34% (inactive) | -4.33% (inactive) |
| Cc1nc(C)c(C(=O)Nc2ccc(Oc3ccccc3)cc2)o1 | 94.5 | 82% (inactive) | 94.5% (inactive) | 66.4% (inactive) | 103% (inactive) | 23.8% (inactive) | 79.4 | 103 | -6.35% (inactive) | -6.5% (inactive) |
| Cn1cccc1Cc1nnc(SCC(=O)Nc2ccccc2F)n1CCc1ccccc1 | 78.5 | 91% (inactive) | 78.5% (inactive) | 89.4% (inactive) | 83.7% (inactive) | 1.68% (inactive) | 82.1 | 83.7 | 1.15% (inactive) | 2.67% (inactive) |
| CC1(C)CC(=O)CC(C)(C)N1OC(=O)c1ccccn1 | 106 | 94% (inactive) | 106% (inactive) | 94% (inactive) | 102% (inactive) | 8.9% (inactive) | 93.6 | 102 | -2.3% (inactive) | 5.74% (inactive) |

— PubChem BioAssay
